In paper PMC8752318 (Nano Today, 2022):

Tests used:
[1] = test system: STING-dependent IRF3; conditions: ref [44]; cited from earlier work
[2] = test system: SARS-CoV-2 B.1.617.2 pseudovirus; conditions: in vivo, ip
[3] = test system: SARS-CoV-2 B.1.351 pseudovirus; conditions: in vivo, ip
[4] = test system: IKBKE kinase-dependent activity of IRF3; conditions: ref [44]; cited from earlier work
[5] = test system: immunoregulatory cytokines such as interferons and tumor necrosis factors; conditions: in vivo and in vitro, ref [29], [30], [31], [32]; cited from earlier work
[6] = naked amantadine; ref [33], [54], [55]; cited from earlier work
[7] = naked amantadine; ref [33], [54], [55]; cited from earlier work; remark: listed apart in the source
[8] = test system: DC 2.4 cells; assay: DC 2.4 activation by flow cytometry; format: cell-based; conditions: 10 μg/mL, 24 h
In short: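 DC 2.4 cells (1 × 10^6 per well) were cultured 12 h, then exposed to 10 μg test compound or tetrapeptide for 24 h. Staining used DAPI live/dead for viability, anti-CD40 and anti-CD86 for maturation, and anti-IL-4 and anti-TNF-α for function. At least 50,000 cells per sample were read by flow cytometry.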

[9] = test system: SARS-CoV-2 infection and symptomatology; conditions: in vivo; cited from earlier work
[10] = test system: animal model; conditions: repeated injections with high dose; ref [28]; cited from earlier work
[11] = test system: RIG-I-like receptor (RLR) signaling pathway; assay: Transcriptome sequencing analysis of lymph node immune cells; format: in vivo, Balb/c mice; conditions: WGCNA; AAS (Fig. 4g) or naked amantadine (Fig S7)
[12] = test system: DC 2.4 cells; assay: Cellular uptake inhibition; format: cell-based; conditions: read-out: inhibition rate of AAS uptake by DCs
In short: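 DC 2.4 cells were grown in DMEM with 10% FBS and penicillin/streptomycin at 37 °C, 5% CO2, then seeded at 5 × 10^5 per well for 24 h. Cells were pretreated 1 h with 5 μM cytochalasin B or cytochalasin D, then given 5 μg Cy5-labelled AAS for 2 h. They were washed in PBS/2% FBS, fixed in 2% paraformaldehyde for 10 min, and Cy5 uptake was read by flow cytometry.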

In the case of `CCn1c(-c2nonc2N)nc2c(C#CC(C)(C)O)ncc(OC[C@H]3CCCNC3)c21` [GSK690693], the “inhibition of STING-dependent IRF3 activation” value [1] is listed as “inhibit the activation of STING-dependent IRF3”, the “decrease of neutralizing antibody against B.1.617.2 vs AAS+RBD group” value [2] is listed as 6 fold and the “decrease of neutralizing antibody against B.1.351 vs AAS+RBD group” value [3] is listed as 7 fold. For the same compound, the “inhibition of IKBKE kinase-dependent activity of IRF3 (GSK690693)” value [4] was “inhibit the IKBKE kinase-dependent activity of IRF3”.
For `NC12CC3CC(CC(C3)C1)C2` [amantadine], the “secretion of immunoregulatory cytokines” value [5] is given as “increase the secretion of multiple immunoregulatory cytokines”, the “half-life period in vivo” value [6] is given as “short half-life period” and the water solubility [7] is given as “unsatisfactory water solubility”. For the same compound, the “immunostimulation activity against immune cells” value [8] was “possesses the immunostimulation activity”, the “prevention of SARS-CoV-2 infection and symptomatology” value [9] was “can prevent SARS-CoV-2 infection and symptomatology” and the adverse reactions [10] was “not observed”. For the same compound, the “protein-protein interaction (PPI) network key genes” value [11] was “three RLR signaling pathway-related genes (Oasl2, RIG-I and IRF3) located in the central position”.
For `C=C1[C@@H](C)[C@H]2[C@H](Cc3ccccc3)NC(=O)[C@]23OC(=O)/C=C/[C@H](O)CCC[C@@H](C)C/C=C/[C@H]3[C@@H]1O` [cytochalasin B], the inhibition at 5 µM [12] was 11.7%.
`C=C1[C@@H](C)[C@H]2[C@H](Cc3ccccc3)NC(=O)[C@]23[C@H](OC(C)=O)/C=C/[C@@](C)(O)C(=O)[C@@H](C)C/C=C/[C@H]3[C@@H]1O` [cytochalasin D] showed an inhibition at 5 µM [12] of 46%.
In the case of `CN(C)c1ccc(C(=C2C=CC(=[N+](C)C)C=C2)c2ccccc2)cc1.CN(C)c1ccc(C(=C2C=CC(=[N+](C)C)C=C2)c2ccccc2)cc1.O=C(O)C(=O)O.O=C([O-])C(=O)O.O=C([O-])C(=O)O` [malachite green oxalate], the “decrease of neutralizing antibody against B.1.351 vs AAS+RBD group” value [3] is reported as 4 fold.
